# pIC50: −log10 of the molar value.
# What was measured:
# [1] = biological target: T1, Tyrosinase (Homo sapiens) (UniProt P14679); assay: Inhibition of tyrosinase (unknown origin) using L-tyrosine as substrate assessed as oxidation of L-tyrosine at 20 uM after 15 mins
# T1 sequence (whole entry): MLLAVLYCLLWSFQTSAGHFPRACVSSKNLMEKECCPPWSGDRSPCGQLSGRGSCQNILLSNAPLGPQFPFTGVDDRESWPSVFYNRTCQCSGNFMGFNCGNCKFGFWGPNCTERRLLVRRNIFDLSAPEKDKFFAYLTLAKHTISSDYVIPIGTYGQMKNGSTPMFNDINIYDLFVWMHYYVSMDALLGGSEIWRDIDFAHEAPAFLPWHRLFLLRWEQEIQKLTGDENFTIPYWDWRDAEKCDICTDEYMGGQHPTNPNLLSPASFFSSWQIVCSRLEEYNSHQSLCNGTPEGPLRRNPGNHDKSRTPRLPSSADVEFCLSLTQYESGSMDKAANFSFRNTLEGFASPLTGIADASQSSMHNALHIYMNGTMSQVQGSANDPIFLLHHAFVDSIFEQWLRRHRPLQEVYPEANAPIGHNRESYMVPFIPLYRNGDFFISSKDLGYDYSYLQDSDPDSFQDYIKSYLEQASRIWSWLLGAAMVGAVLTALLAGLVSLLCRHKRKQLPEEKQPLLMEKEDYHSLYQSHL
# Outline: (§1)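 Tyrosinase at 333 U/mL (stock) in 45 mM sodium phosphate, pH 6.6, with 2 mM L-tyrosine (stock). Incubated 37 °C for 15 min; oxidation read at 492 nm. Screened at 20 μM; dose-response for IC50. Glyasperin C positive control.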
# [2] = biological target: T2, Tyrosinase (Homo sapiens, UniProt P14679); assay: Inhibition of tyrosinase (unknown origin) using L-tyrosine as substrate assessed as oxidation of L-tyrosine after 15 mins; outline: as §1
# T2 sequence (P14679 whole entry): T1 sequence (whole entry)
# [3] = biological target: T3, Acetylcholinesterase (Homo sapiens, UniProt P22303); assay: Inhibition AChE (unknown origin) using ATCI as substrate assessed as hydrolysis of ATCI at 25 uM measured every 1 min for 10 times
# T3 sequence (P22303 whole entry): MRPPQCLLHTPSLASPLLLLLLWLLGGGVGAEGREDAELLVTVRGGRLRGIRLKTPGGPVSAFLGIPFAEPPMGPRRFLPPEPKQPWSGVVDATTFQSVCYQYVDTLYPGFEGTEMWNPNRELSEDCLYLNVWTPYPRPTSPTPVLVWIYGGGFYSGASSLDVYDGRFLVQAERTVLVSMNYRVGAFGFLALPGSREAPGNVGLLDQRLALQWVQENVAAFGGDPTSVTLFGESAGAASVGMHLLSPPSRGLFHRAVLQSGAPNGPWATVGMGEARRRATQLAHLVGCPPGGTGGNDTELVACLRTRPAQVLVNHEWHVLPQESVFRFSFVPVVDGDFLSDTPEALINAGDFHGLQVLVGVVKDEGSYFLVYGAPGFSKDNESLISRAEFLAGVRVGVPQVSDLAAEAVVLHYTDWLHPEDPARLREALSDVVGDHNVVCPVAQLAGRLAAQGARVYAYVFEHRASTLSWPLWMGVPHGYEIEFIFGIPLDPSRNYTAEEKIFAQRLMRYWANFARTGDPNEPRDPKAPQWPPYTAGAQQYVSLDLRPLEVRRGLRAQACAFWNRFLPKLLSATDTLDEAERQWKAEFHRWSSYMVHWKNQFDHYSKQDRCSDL
# Outline: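 Commercial AChE (added as 0.025 U/mL solution) in Tris-HCl (30 mM, pH 8.0) with DTNB (added as 0.26 mM) and ATCI substrate (added as 0.2 mM); 200 μL mixture at room temperature. Thiocholine release read at 405 nm every min, 10 reads; linear slope taken as rate. Screening at 25 μM; galanthamine positive control.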
# [4] = tested on: HepG2; assay: Cytotoxicity against human HepG2 cells assessed as reduction in cell viability after 24 hrs by MTS assay; type: functional, cell-based; conditions: HepG2, 24 h
# Outline: (§2)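 Cells seeded at 5 × 10^3/well and cultured overnight, then exposed to compounds for 24 h. Viability read by MTS. Media: SW480 in RPMI1640, A549 in DMEM, MCF7 in MEM. […] Irinotecan positive control.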
# [5] = tested on: SW480; assay: Cytotoxicity against human SW480 cells assessed as reduction in cell viability after 24 hrs by MTS assay; type: functional, cell-based; conditions: SW480, 24 h; outline: as §2
# [6] = tested on: A549; assay: Cytotoxicity against human A549 cells assessed as reduction in cell viability after 24 hrs by MTS assay; type: functional, cell-based; conditions: A549, 24 h; outline: as §2
# [7] = tested on: MCF7; assay: Cytotoxicity against human MCF7 cells assessed as reduction in cell viability after 24 hrs by MTS assay; type: functional, cell-based; conditions: MCF7, 24 h; outline: as §2
# [8] = biological target: T4, Tyrosine-protein phosphatase non-receptor type 1 (Homo sapiens) (UniProt P18031); assay: Inhibition of recombinant human PTP1B assessed as hydrolysis of p-nitrophenyl phosphate at 25 uM after 30 mins relative to control
# T4 sequence (whole entry): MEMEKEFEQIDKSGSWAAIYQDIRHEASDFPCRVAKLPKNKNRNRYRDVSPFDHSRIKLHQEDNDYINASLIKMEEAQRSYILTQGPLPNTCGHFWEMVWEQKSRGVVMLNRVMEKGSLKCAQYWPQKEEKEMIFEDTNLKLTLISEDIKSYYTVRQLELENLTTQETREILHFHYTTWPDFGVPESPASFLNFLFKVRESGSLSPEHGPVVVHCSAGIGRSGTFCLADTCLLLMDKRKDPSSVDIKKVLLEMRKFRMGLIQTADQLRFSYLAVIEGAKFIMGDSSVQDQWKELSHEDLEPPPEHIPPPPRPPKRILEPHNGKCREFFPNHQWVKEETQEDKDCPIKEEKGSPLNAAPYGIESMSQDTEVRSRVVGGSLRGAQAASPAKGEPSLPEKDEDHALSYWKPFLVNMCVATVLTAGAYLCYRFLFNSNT
# [9] = biological target: T5, Tyrosine-protein phosphatase non-receptor type 1 (Homo sapiens, UniProt P18031); assay: Inhibition of recombinant human PTP1B assessed as hydrolysis of p-nitrophenyl phosphate
# T5 sequence (P18031 whole entry): T4 sequence (whole entry)
# [10] = tested on: MDCK; assay: Cytotoxicity against MDCK cells after 36 hrs; type: cell-based, Canis lupus familiaris; conditions: dog
# [11] = tested on: RAW264.7; assay: Antiinflammatory activity in mouse RAW264.7 cells assessed as inhibition of LPS-induced nitric oxide production at 10 uM after 24 hrs by Griess assay; type: functional; conditions: RAW264.7, 24 h
# Outline: (§3)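 RAW264.7 cells plated at 1.2 × 10^5/well in RPMI1640 and co-treated with compound and 1 μg/mL LPS for 24 h. Nitrite in medium read with Griess reagent (sulfanilamide/naphthylethylenediamine, phosphoric acid) after 15 min at 37 °C, absorbance 540 nm. […] Curcumin positive control.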
# [12] = tested on: RAW264.7; assay: Antiinflammatory activity in mouse RAW264.7 cells assessed as inhibition of LPS-induced nitric oxide production after 24 hrs by Griess assay; type: functional, cell-based; conditions: RAW264.7, 24 h; outline: as §3
# [13] = biological target: T4, Tyrosine-protein phosphatase non-receptor type 1 (Homo sapiens); conditions: 5 uM
# [14] = biological target: T3, Acetylcholinesterase; assay: Inhibition AChE (unknown origin) using ATCI as substrate assessed as hydrolysis of ATCI after 10 mins measured every 1 min for 10 times
# [15] = biological target: T6, Nuclear factor erythroid 2-related factor 2 (Homo sapiens) (UniProt Q16236); assay: Inhibition of NRF2 transcription in human HepG2C8 cells at 10 uM after 6 hrs by luciferase reporter gene assay relative to control; type: cell-based
# T6 sequence (whole entry): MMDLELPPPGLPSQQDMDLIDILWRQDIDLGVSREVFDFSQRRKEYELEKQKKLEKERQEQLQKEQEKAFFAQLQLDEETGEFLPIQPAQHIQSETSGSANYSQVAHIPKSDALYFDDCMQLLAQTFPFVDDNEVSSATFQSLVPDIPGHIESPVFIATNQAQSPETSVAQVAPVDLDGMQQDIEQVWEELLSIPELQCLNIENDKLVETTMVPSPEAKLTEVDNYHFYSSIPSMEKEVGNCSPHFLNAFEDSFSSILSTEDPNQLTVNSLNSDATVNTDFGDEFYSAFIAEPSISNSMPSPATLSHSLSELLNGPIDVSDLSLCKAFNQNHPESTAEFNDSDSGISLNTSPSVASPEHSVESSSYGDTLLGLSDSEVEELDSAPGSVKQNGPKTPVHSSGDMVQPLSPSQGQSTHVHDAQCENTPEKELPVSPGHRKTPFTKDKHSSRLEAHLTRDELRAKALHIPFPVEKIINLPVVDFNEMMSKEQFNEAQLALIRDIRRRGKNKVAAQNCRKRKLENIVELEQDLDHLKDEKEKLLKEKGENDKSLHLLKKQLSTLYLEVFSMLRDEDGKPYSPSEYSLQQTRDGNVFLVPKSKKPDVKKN
# Outline: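 Luciferase reporter in HepG2C8 cells, which are HepG2 stably transfected with an Nrf2 luciferase reporter and grown in MEM. Screened at 10 μM, with dose-response over 2.5−40 μM. Activity expressed as fold of control. tBHQ positive control.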
smiles,measurement,setting,value
COc1c(CC=C(C)C)c(O)cc2c1C[C@H](c1ccc(O)cc1O)CO2 [GLYASPERIN C],inhibition,[1],> 95%
same,pIC50,[2],6.75
CC(C)=CCc1c(O)ccc(-c2coc3cc(O)c(CC=C(C)C)c(O)c3c2=O)c1O,inhibition,[3],71%
same,pIC50,[4],5.96
same,pIC50,[5],5.19
same,pIC50,[6],5.15
same,pIC50,[7],5.22
same,inhibition,[8],> 95%
same,pIC50,[9],6.40
same,Activity,[10],Toxic
COc1c(-c2ccc(O)c(CC=C(C)C)c2)oc2cc(O)cc(O)c2c1=O,inhibition at 10 µM,[11],> 50%
same,pIC50,[12],4.92
same,inhibition,[8],85%
C[C@H]1[C@H](C)CC[C@]2(C(=O)O)CC[C@]3(C)C(=CC[C@@H]4[C@@]5(C)CC[C@H](O)C(C)(C)[C@@H]5CC[C@]43C)[C@H]12,inhibition,[13],45%
COc1cc2occ(-c3ccc(O)cc3O)c(=O)c2c(O)c1CC=C(C)C,pIC50,[14],5.00
same,inhibition,[3],83%
O=c1c(O)c(-c2ccc(O)cc2)oc2cc(O)cc(O)c12 [KAEMPFEROL],inhibition,[1],> 95%
same,pIC50,[2],6.00
COc1c2c(cc3c1CCC(C)(C)O3)OC[C@@H](c1ccc(O)c(CCC(C)(C)O)c1O)C2,inhibition,[15],76%
